According to ChEMBL document CHEMBL3352380, “Development of benzo[d]oxazol-2(3H)-ones derivatives as novel inhibitors of Mycobacterium tuberculosis InhA” (Bioorg Med Chem, 2014):
≈ marks a conversion by molar mass, not a printed value.

Experiments:
[1] = tested on: Mycobacterium tuberculosis; test: Antimicrobial activity against Mycobacterium tuberculosis H37Rv ATCC 27294 after 28 days by two-fold agar dilution method; format: functional; settings: H37Rv ATCC 27294, 672 h
Method in brief: (§1)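 Two-fold serial dilutions in Middlebrook 7H11 agar with OADC supplement, final 50 to 0.78 µg/mL. Inoculum from fresh 7H11/OADC slants, adjusted to 1 mg/mL wet weight in 0.05% Tween 80 saline and diluted 10^-2 (~10^7 cfu/mL), spotted onto drug-containing agar tubes. Incubated at 37 °C; MIC is the lowest concentration inhibiting growth, read at 28 days.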

[2] = biological target: T1, Enoyl-[acyl-carrier-protein] reductase [NADH] (Mycobacterium tuberculosis) (UniProt P9WGR1); test: Inhibition of Mycobacterium tuberculosis recombinant His6-tagged InhA expressed in Escherichia coli BL21(DE3) using 2-trans-decenoyl-CoA as substrate at 10 uM incubated for 2 hrs prior to substrate addition by spectrophotometry
T1 sequence (whole entry): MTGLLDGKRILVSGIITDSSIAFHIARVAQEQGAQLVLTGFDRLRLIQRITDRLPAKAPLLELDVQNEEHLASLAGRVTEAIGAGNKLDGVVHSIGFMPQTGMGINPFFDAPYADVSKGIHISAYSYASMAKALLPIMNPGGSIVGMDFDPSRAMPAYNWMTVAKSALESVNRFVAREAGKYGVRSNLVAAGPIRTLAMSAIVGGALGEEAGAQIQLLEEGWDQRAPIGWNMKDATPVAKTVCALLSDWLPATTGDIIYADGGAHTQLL
Method in brief: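 His6-InhA expressed in E. coli BL21(DE3) with 0.1 mM IPTG at 18 °C and purified on Ni-NTA. 70 nM enzyme pre-incubated 2 h with inhibitor at 10 µM in 30 mM PIPES, 150 mM NaCl, pH 6.8, 0.5% DMSO, 25 °C. Reaction started with DD-CoA plus NADH and followed at 340 nm. Initial velocity compared with a no-ligand control; triplicate.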

[3] = Cytotoxicity against mouse RAW264.7 cells at 100 uM after 72 hrs by MTT assay; format: cell-based; settings: read-out: INH
Method in brief: (§2)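 RAW 264.7 macrophages exposed to compound for 72 h. Viability read as MTT conversion to formazan with a non-radioactive cell proliferation kit, reported as percentage growth inhibition.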

[4] = tested on: Mycobacterium tuberculosis; test: Antimicrobial activity against Mycobacterium tuberculosis H37Rv ATCC 27294 after 28 days by two-fold agar dilution method in presence of verapamil; format: functional; settings: H37Rv ATCC 27294, 672 h; method in brief: as §1
[5] = Cytotoxicity against mouse RAW264.7 cells at 50 uM after 72 hrs by MTT assay; format: cell-based; settings: read-out: INH; method in brief: as §2
[6] = tested on: Mycobacterium tuberculosis; test: Antimicrobial activity against Mycobacterium tuberculosis H37Rv ATCC 27294 after 28 days by two-fold agar dilution method in presence of piperine; format: functional; settings: H37Rv ATCC 27294, 672 h; method in brief: as §1
[7] = biological target: T2, Enoyl-[acyl-carrier-protein] reductase [NADH] (Mycobacterium tuberculosis, UniProt P9WGR1); test: Inhibition of Mycobacterium tuberculosis recombinant His6-tagged InhA expressed in Escherichia coli BL21(DE3) using 2-trans-decenoyl-CoA as substrate incubated for 2 hrs prior to substrate addition by spectrophotometry
T2 sequence (P9WGR1 whole entry): T1 sequence (whole entry)

[8] = biological target: T1, Enoyl-[acyl-carrier-protein] reductase [NADH] (Mycobacterium tuberculosis)

SMILES	MIC [1] [µM]	inhibition [2] [%]	cytotoxicity at 72 h, 100 µM [3] [%]	MIC [4] [µM]	cytotoxicity at 72 h, 50 µM [5] [%]	MIC [6] [µM]	IC50 [7] [µM]	Tm [8] [°C]
O=C(Cn1c(=O)oc2cc(Cl)ccc21)Nc1cc(C(F)(F)F)ccc1Cl	61.7 (≈ 25 µg/mL)	40.1	12.1	15.4	1.61	15.4		
CC1COc2c(N3CCN(C)CC3)c(F)cc3c(=O)c(C(=O)O)cn1c23 (stereo not drawn) [OFLOXACIN]	2.16 (≈ 0.781 µg/mL)							
O=C(Cn1c(=O)oc2ccccc21)Nc1ccc(Cl)c(Cl)c1		16.5					> 25	
CC[C@@H](CO)NCCN[C@@H](CC)CO [ETHAMBUTOL]	7.64 (≈ 1.56 µg/mL)							
O=C(Cn1c(=O)oc2cc([N+](=O)[O-])ccc21)NCc1cccs1	18.8 (≈ 6.25 µg/mL)	35.7	41	18.8	36.5	18.8		
O=C(Cn1c(=O)oc2ccccc21)Nc1cc(Cl)ccc1Cl		19.5					22.1	
O=C(Cn1c(=O)oc2ccccc21)Nc1nc2ccc([N+](=O)[O-])cc2s1	33.8 (≈ 12.5 µg/mL)	45.1	19.2	8.43	12.4	4.21		
O=C(Cn1c(=O)oc2cc(Cl)ccc21)Nc1ncc([N+](=O)[O-])s1	17.6 (≈ 6.25 µg/mL)	72.6	50.6	8.81	14.3	17.6	6.82	
O=C(Cn1c(=O)oc2cc(Cl)ccc21)NCc1ccccn1	39.3 (≈ 12.5 µg/mL)	43.1	40	4.91	36.1	4.91		
O=C(Cn1c(=O)oc2cc([N+](=O)[O-])ccc21)Nc1ccccn1	39.8 (≈ 12.5 µg/mL)	15.6	47.3	19.9	38.6	9.94		
CO[C@H]1/C=C/O[C@@]2(C)Oc3c(C)c(O)c4c(O)c(c(/C=N/N5CCN(C)CC5)c(O)c4c3C2=O)NC(=O)/C(C)=C\C=C\[C@H](C)[C@H](O)[C@@H](C)[C@@H](O)[C@@H](C)[C@H](OC(C)=O)[C@@H]1C [RIFAMPIN]	0.15 (≈ 0.123 µg/mL)							
O=C(Cn1c(=O)oc2ccccc21)NCc1cccs1	21.7 (≈ 6.25 µg/mL)	26.1	49.1	10.8	23.4	5.41		
O=C(Cn1c(=O)oc2cc(Cl)ccc21)NCc1ccco1	40.8 (≈ 12.5 µg/mL)	47.5	50.3	20.4	27.8	10.2		
O=C(Cn1c(=O)oc2cc([N+](=O)[O-])ccc21)Nc1nc2ccc([N+](=O)[O-])cc2s1	15 (≈ 6.25 µg/mL)	51.7	39	3.75	14.8	3.75		
O=C(Cn1c(=O)oc2cc([N+](=O)[O-])ccc21)NCc1ccco1	78.8 (≈ 25 µg/mL)	36.9	60.1	39.4	26.8	39.4		
O=C(Cn1c(=O)oc2ccccc21)Nc1cccc(Cl)c1		17					> 25	
O=C(Cn1c(=O)oc2ccccc21)NCc1ccco1	22.9 (≈ 6.25 µg/mL)	30.1	33.8	22.9	32.8	22.9		

SMILES	MIC [1] [µM]	inhibition [2] [%]	cytotoxicity at 72 h, 100 µM [3] [%]	MIC [4] [µM]	cytotoxicity at 72 h, 50 µM [5] [%]	MIC [6] [µM]	IC50 [7] [µM]	Tm [8] [°C]
O=C(Cn1c(=O)oc2cc([N+](=O)[O-])ccc21)Nc1ncc([N+](=O)[O-])s1	17.1 (≈ 6.25 µg/mL)	82.4	43.8	8.55	20.2	8.55	5.12	1.9
O=C(Cn1c(=O)oc2cc([N+](=O)[O-])ccc21)Nc1nc2ccccc2s1	33.8 (≈ 12.5 µg/mL)	60.8	56.1	33.8	22.7	33.8	7.62	
O=C(Cn1c(=O)oc2ccccc21)Nc1ncc([N+](=O)[O-])s1	78 (≈ 25 µg/mL)	48.1	44.6	39	25	19.5		
NNC(=O)c1ccncc1 [ISONIAZID]	0.72 (≈ 0.0987 µg/mL)							
O=C(Cn1c(=O)oc2cc(Cl)ccc21)Nc1nc2ccc([N+](=O)[O-])cc2s1	30.9 (≈ 12.5 µg/mL)	48.6	14.2	7.72	12.5	7.72		
O=C(Cn1c(=O)oc2ccccc21)Nc1nc2ccccc2s1	19.2 (≈ 6.25 µg/mL)	42.1	59.6	9.6	43.5	9.6		
O=C(Cn1c(=O)oc2ccccc21)NCc1ccccn1	88.2 (≈ 25 µg/mL)	42.2	38.7	22.1	37.3	44.1		
O=C(Cn1c(=O)oc2ccccc21)Nc1ccccc1	46.6 (≈ 12.5 µg/mL)	32.4	39.8	23.3	35.1	23.3		
O=C(Cn1c(=O)oc2cc([N+](=O)[O-])ccc21)Nc1cc(C(F)(F)F)ccc1Cl	60.1 (≈ 25 µg/mL)	32.2	31.6	15	12.8	30.1		
O=C(Cn1c(=O)oc2ccccc21)Nc1ccccn1	46.4 (≈ 12.5 µg/mL)	26.1	28.4	4.64	20.2	9.28		
O=C(Cn1c(=O)oc2cc(Cl)ccc21)NCc1cccs1	38.7 (≈ 12.5 µg/mL)	45.6	53.6	9.64	20.3	9.64		
O=C(Cn1c(=O)oc2cc([N+](=O)[O-])ccc21)NCc1ccccn1	76.2 (≈ 25 µg/mL)	68.1	33.4	38.1	21.8	9.51	8.23	
O=C(Cn1c(=O)oc2cc(Cl)ccc21)Nc1nc2ccccc2s1	17.4 (≈ 6.25 µg/mL)	58.2	52.5	8.68	38.7	17.4	8.9	
O=C(Cn1c(=O)oc2cc(Cl)ccc21)Nc1ccccc1	82.6 (≈ 25 µg/mL)	28.2	20.2	20.6	15.8	41.3		
O=C(Cn1c(=O)oc2cc([N+](=O)[O-])ccc21)Nc1ccccc1	79.8 (≈ 25 µg/mL)	46.1	26.4	19.9	18	9.97		
O=C(Cn1c(=O)oc2cc(Cl)ccc21)Nc1ccccn1	82.3 (≈ 25 µg/mL)	51.6	43.7	10.3	33	10.3		
O=C(Cn1c(=O)oc2ccccc21)Nc1cc(C(F)(F)F)ccc1Cl	67.4 (≈ 25 µg/mL)	26.8	15.4	33.7	12.3	16.9		
